Results taken from paper PMC3967098 (Journal of medicinal chemistry, 2008).
pIC50: −log10 of the molar value. Like-named read-outs stand apart in the source and are kept apart here. One block for each molecule: values may come before it.

Experiments:
MCF7 cells [1] = assay: Long-term; format: cell-based, human; conditions: 1 week MCF7
Method in brief: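 MCF7 cells (1×10^5 seeded, supplemented DMEM, 37 °C, 5% CO2) were exposed for 1 week to two sub-cytotoxic ligand concentrations, re-dosed twice weekly, alongside a media-only control. Cells were counted by haemocytometer, and population doublings were calculated as n = (log Pn – log P0)/log2, where P0 is the seeding density. Values are reported ± sd.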

MCF7 cells [2] = assay: Assessment of chromosomal end-end fusions; format: cell-based, human; conditions: 1 week, data not shown
c-myc quadruplex = assay: SPR equilibrium binding, c-myc quadruplex; design: species or system human; conditions: for SPR Ligand KA for a single-site fit, c-myc: strong binding site, 25°C
Method in brief: (§1)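 5′-Biotinylated quadruplex oligonucleotides were captured on a streptavidin chip to 350-400 RU, with a blank reference flow cell. Runs used 10mM HEPES, 100mM KCl, 3mM EDTA and P20 surfactant (pH 7.3) at 25°C. Ligand (1nM–10µM) was injected at 50µl/min for 5–10 min to steady state, then buffer for 10 min. The surface was regenerated with 10mM glycine pH 2.0, and KA came from nonlinear least-squares fitting.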

c-kit1 quadruplex = assay: SPR equilibrium binding, c-kit1 quadruplex; design: species or system human; conditions: strong binding site; 25°C
Method in brief: as §1

[3] = test system: hTel quadruplex (human telomere); assay: SPR equilibrium binding, hTel quadruplex; conditions: strong binding site; 25°C, HEPES 100mM KCl pH 7.3
Method in brief: as §1

c-kit2 quadruplex = assay: SPR equilibrium binding, c-kit2 quadruplex; design: species or system human; conditions: strong binding site; 25°C
Method in brief: as §1

[4] = test system: FRET-tagged duplex DNA sequence; assay: FRET melting assay, duplex DNA; format: binding
[5] = test system: hTel quadruplex (human telomere); conditions: strong binding site; cited from earlier work
[6] = test system: MCF7 breast adenocarcinoma cell line; conditions: read-out: SRB IC50, MCF7; cited from earlier work
DNA hairpin duplex = conditions: cited from earlier work
[7] = test system: A549 non-small cell lung carcinoma cell line; conditions: read-out: SRB IC50, A549; cited from earlier work

SMILES: O=C(CCN1CCCCC1)Nc1ccc(NC(=O)c2cccc(NC(=O)Nc3cccc(C(=O)Nc4ccc(NC(=O)CCN5CCCCC5)cc4)c3)c2)cc1 [9h, 1,3-bis(3-(4-(3-(piperidin-1-yl)propanamido)phenylcarbamoyl)phenyl)urea]
- PD (population doublings) (MCF7 cells [1]; 2.00 μM): 3.66 ± 0.00
- PD (population doublings) (MCF7 cells [1]; 3.50 μM): 3.46 ± 0.34

- SPR Ligand KA for a single-site fit, c-myc (c-myc quadruplex): 2.1e+06 M⁻¹
- SPR Ligand KA for a single-site fit, c-kit1 (c-kit1 quadruplex): 1.4e+06 M⁻¹
- SPR Ligand KA for a single-site fit, hTel [3]: 1.1e+06 M⁻¹
- SPR Ligand KA for a single-site fit, c-kit2 (c-kit2 quadruplex): 5e+06 M⁻¹
SMILES: O=C(CCN1CCCC1)Nc1ccc(NC(=O)c2cccc(NC(=O)Nc3cccc(C(=O)Nc4ccc(NC(=O)CCN5CCCC5)cc4)c3)c2)cc1 [9b, 1,3-bis(3-(4-(3-(pyrrolidin-1-yl)propanamido)phenylcarbamoyl)phenyl)urea]
- chromosomal end-end fusions relative to an untreated control (MCF7 cells [2]): did not show significant changes
- PD (population doublings) (MCF7 cells [1]; 1.00 μM): 4.53 ± 0.07
- PD (population doublings) (MCF7 cells [1]; 1.75 μM): 4.50 ± 0.03
- PD (population doublings) (MCF7 cells [1]; 2.25 μM): 2.73 ± 0.20

SMILES: O=C(CCCN1CCCC1)Nc1cccc(NC(=O)c2cccc(NC(=O)Nc3cccc(C(=O)Nc4cccc(NC(=O)CCCN5CCCC5)c4)c3)c2)c1 [9f, 1,3-bis(3-(3-(4-(pyrrolidin-1-yl)butanamido)phenylcarbamoyl)phenyl)urea]
- FRET ΔTm at a 1μM ligand concentration, Duplex [4]: 0.0 ± 0.3 °C

- SPR Ligand KA for a single-site fit, c-myc (c-myc quadruplex): 900000 M⁻¹
- SPR Ligand KA for a single-site fit, c-kit1 (c-kit1 quadruplex): 400000 M⁻¹
- SPR Ligand KA for a single-site fit, hTel [3]: 400000 M⁻¹
- SPR Ligand KA for a single-site fit, c-kit2 (c-kit2 quadruplex): 3.1e+06 M⁻¹
SMILES: O=C(CCCN1CCCC1)Nc1ccc(NC(=O)c2cccc(NC(=O)Nc3cccc(C(=O)Nc4ccc(NC(=O)CCCN5CCCC5)cc4)c3)c2)cc1 [9c, 1,3-bis(3-(4-(4-(pyrrolidin-1-yl)butanamido)phenylcarbamoyl)phenyl)urea]
- FRET ΔTm at a 1μM ligand concentration, Duplex [4]: 0.0 ± 0.6 °C
- PD (population doublings) (MCF7 cells [1]; 3.50 μM): 3.94 ± 0.24
- PD (population doublings) (MCF7 cells [1]; 7.00 μM): 3.35 ± 0.03

SMILES: O=C(CCN1CCCC1)Nc1cccc(NC(=O)c2ccc(NC(=O)Nc3ccc(C(=O)Nc4cccc(NC(=O)CCN5CCCC5)c4)cc3)cc2)c1 [10e, 1,3-bis(4-(3-(3-(pyrrolidin-1-yl)propanamido)phenylcarbamoyl)phenyl)urea]
- PD (population doublings) (MCF7 cells [1]; 1.00 μM): 3.40 ± 0.26
- PD (population doublings) (MCF7 cells [1]; 2.00 μM): 1.81 ± 0.10

SMILES: CN(C)c1ccc(Nc2c3ccc(NC(=O)CCN4CCCC4)cc3nc3cc(NC(=O)CCN4CCCC4)ccc23)cc1 [BRACO-19, 3,6-bis(3-pyrrolidin-1-ylpropionamido)-9-(4-dimethylaminophenylamino) acridine]
- SPR Ligand KA for a single-site fit, hTel [5]: 3.1e+07 M⁻¹
- pIC50 [6]: 5.60
- SPR KA, Duplex (DNA hairpin duplex): 500000 M⁻¹
- pIC50 [7]: 5.62

- selectivity for the c-myc quadruplex (SPR) (c-myc quadruplex; relative to the other quadruplexes): ~3 fold
- SPR Ligand KA for a single-site fit, c-myc (c-myc quadruplex): 1.4e+07 M⁻¹
- SPR Ligand KA for a single-site fit, c-kit1 (c-kit1 quadruplex): 2.1e+06 M⁻¹
- SPR Ligand KA for a single-site fit, hTel [3]: 1.4e+06 M⁻¹
- SPR Ligand KA for a single-site fit, c-kit2 (c-kit2 quadruplex): 5.1e+06 M⁻¹
SMILES: O=C(CN1CCCC1)Nc1ccc(NC(=O)c2cccc(NC(=O)Nc3cccc(C(=O)Nc4ccc(NC(=O)CN5CCCC5)cc4)c3)c2)cc1 [9a, 1,3-bis(3-(4-(2-(pyrrolidin-1-yl)acetamido)phenylcarbamoyl)phenyl)urea]
- FRET ΔTm at a 1μM ligand concentration, Duplex [4]: 0.0 ± 0.6 °C
- PD (population doublings) (MCF7 cells [1]; 5.00 μM): 3.79 ± 0.12
- PD (population doublings) (MCF7 cells [1]; 10.00 μM): 3.00 ± 0.38
